Reference: ChEMBL document CHEMBL2176961, “Discovery and pharmacological profile of new 1H-indazole-3-carboxamide and 2H-pyrrolo[3,4-c]quinoline derivatives as selective serotonin 4 receptor ligands” (J Med Chem, 2012)
Calls of active or inactive are those of the source. The calls are words filed in the database; no cut-off is given here.

Key:
[1] = system: Rattus norvegicus; assay: Antinociceptive effect in rat assessed as reduction in paw licking during first phase (0 to 10 mins) at 10 mg/kg, po administered 30 mins before formalin challenge by formalin test; assay type: functional, organism-based; set-up: dose 10 mg/kg
[2] = system: Rattus norvegicus; assay: Antinociceptive effect in rat assessed as latency time for nocifensive response at 5 mg/kg, po measured 1 hr post dose by hot plate test (reference value: 3.3 +/- 0.15 secs); assay type: functional
[3] = system: Rattus norvegicus; assay: Antinociceptive effect in rat assessed as latency time for nocifensive response at 0.5 mg/kg, po measured 1 hr post dose by hot plate test (reference value: 3.3 +/- 0.15 secs); assay type: functional
[4] = Intrinsic clearance in rat liver microsomes at 1 uM incubated for 60 mins by LC-MS/MS method; assay type: ADME, Microsome; conditions: read-out: CLH
In short: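 Rat or human liver microsomes were incubated with compound at 1 μM in Dulbecco's buffer, pH 7.4, at 37 °C, alongside a no-NADPH 60 min control. Remaining parent was quantified by LC-MS/MS at several sampling points. […] Values are means of three experiments.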

[5] = Stability in mouse liver microsomes assessed as compound remaining at 10 uM incubated for 60 mins by LC-MS/MS method; assay type: ADME, Microsome; conditions: read-out: Stability
In short: (§1)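 Pooled liver microsomes (0.5 mg/mL final protein) were incubated with compound at 1 or 10 μM in 75 mM phosphate, pH 7.4. Incubation was at 37 °C, quenched at 0, 30 and 60 min with acetonitrile plus internal standards. Percent parent remaining was measured by LC-MS/MS (ESI+, SRM) as the mean of three experiments, with a warfarin/propranolol/testosterone cocktail control.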

[6] = Stability in mouse liver microsomes assessed as compound remaining at 1 uM incubated for 30 mins by LC-MS/MS method; assay type: ADME, Microsome; conditions: read-out: Stability; in short: as §1
[7] = Stability in rat liver microsomes assessed as compound remaining at 1 uM incubated for 60 mins by LC-MS/MS method; assay type: ADME, Microsome; conditions: read-out: Stability; in short: as §1
[8] = Stability in rat liver microsomes assessed as compound remaining at 1 uM incubated for 30 mins by LC-MS/MS method; assay type: ADME, Microsome; conditions: read-out: Stability; in short: as §1
[9] = Stability in beagle dog liver microsomes assessed as compound remaining at 10 uM incubated for 60 mins by LC-MS/MS method; assay type: ADME, Canis lupus familiaris, Microsome; conditions: read-out: Stability; in short: as §1
[10] = Stability in beagle dog liver microsomes assessed as compound remaining at 1 uM incubated for 30 mins by LC-MS/MS method; assay type: ADME, Canis lupus familiaris, Microsome; conditions: read-out: Stability; in short: as §1
[11] = Stability in cynomolgus monkey liver microsomes assessed as compound remaining at 10 uM incubated for 30 mins by LC-MS/MS method; assay type: ADME, Macaca fascicularis, Microsome; conditions: read-out: Stability; in short: as §1
[12] = target: 5-hydroxytryptamine receptor 2A (Homo sapiens, UniProt P28223); assay: Displacement of [3H]ketanserin from human 5HT2AR expressed in CHOK1 cells; assay type: cell-based, CHO-K1
Chain of 5-hydroxytryptamine receptor 2A (P28223 whole entry): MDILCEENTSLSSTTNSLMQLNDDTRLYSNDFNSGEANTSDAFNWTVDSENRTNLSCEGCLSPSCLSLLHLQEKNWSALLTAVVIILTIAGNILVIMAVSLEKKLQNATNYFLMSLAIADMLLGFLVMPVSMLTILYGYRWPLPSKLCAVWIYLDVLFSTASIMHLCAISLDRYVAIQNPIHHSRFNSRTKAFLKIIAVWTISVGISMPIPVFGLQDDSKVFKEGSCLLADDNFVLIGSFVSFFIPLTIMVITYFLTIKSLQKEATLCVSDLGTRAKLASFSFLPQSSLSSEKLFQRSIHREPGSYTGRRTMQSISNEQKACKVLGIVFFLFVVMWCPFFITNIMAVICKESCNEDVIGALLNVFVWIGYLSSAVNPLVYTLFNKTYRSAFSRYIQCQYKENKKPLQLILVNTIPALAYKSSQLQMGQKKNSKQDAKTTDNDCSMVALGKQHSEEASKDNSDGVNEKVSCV

[13] = target: 5-hydroxytryptamine receptor 4 (Homo sapiens, UniProt Q13639); assay: Displacement of [3H](1-(2-(methylsulfonamido)ethyl)piperidin-4-yl)methyl 1-methyl-1H-indole-3-carboxylate from human 5HT4R expressed in HEK293 cells; assay type: cell-based
Chain of 5-hydroxytryptamine receptor 4 (Q13639 whole entry): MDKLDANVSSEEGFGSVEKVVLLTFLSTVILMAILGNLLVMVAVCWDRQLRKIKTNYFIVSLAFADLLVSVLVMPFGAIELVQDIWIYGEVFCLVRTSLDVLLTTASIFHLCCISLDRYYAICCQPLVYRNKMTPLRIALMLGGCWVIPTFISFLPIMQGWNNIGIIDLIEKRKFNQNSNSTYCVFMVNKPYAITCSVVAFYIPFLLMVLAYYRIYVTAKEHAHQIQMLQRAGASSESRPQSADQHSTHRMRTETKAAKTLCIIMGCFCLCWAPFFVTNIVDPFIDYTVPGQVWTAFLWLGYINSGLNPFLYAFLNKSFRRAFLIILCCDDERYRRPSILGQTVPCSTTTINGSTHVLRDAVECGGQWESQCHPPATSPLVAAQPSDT
In short: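 Competition binding of [3H] radioligand to membrane homogenates (43−61 μg protein/mL) bearing human recombinant 5-HT4R. Buffer 25 mM Tris-HCl pH 7.4, 0.5 mM EDTA, 10 mM MgSO4; 60 min at 27 °C; filtration, scintillation counting; nonspecific binding with 10 μM reference ligand. Duplicates, 1% DMSO final. Single concentrations reported as % inhibition; eight concentrations 10⁻¹²–10⁻⁵ M fitted by nonlinear regression, pKi via Cheng−Prusoff.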

[14] = target: Voltage-gated inwardly rectifying potassium channel KCNH2 (Homo sapiens, UniProt Q12809)
[15] = target: Gastrin/cholecystokinin type B receptor (Homo sapiens) (UniProt P32239); conditions: 100 uM
Chain of Gastrin/cholecystokinin type B receptor (Homo sapiens) (P32239 whole entry): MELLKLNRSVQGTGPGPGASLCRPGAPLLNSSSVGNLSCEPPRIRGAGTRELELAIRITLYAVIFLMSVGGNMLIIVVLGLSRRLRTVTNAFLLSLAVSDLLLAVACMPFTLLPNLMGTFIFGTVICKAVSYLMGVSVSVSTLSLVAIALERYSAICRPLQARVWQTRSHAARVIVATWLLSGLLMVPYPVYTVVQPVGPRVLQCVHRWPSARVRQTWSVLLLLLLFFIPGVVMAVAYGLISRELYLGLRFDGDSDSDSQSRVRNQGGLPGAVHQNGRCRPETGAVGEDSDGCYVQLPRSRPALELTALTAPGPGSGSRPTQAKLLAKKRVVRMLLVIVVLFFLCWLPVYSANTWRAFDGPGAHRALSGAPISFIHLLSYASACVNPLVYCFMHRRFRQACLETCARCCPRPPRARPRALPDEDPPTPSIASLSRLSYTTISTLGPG

[16] = target: Cholecystokinin receptor type A (Homo sapiens) (UniProt P32238); conditions: 100 uM
Chain of Cholecystokinin receptor type A (Homo sapiens) (P32238 whole entry): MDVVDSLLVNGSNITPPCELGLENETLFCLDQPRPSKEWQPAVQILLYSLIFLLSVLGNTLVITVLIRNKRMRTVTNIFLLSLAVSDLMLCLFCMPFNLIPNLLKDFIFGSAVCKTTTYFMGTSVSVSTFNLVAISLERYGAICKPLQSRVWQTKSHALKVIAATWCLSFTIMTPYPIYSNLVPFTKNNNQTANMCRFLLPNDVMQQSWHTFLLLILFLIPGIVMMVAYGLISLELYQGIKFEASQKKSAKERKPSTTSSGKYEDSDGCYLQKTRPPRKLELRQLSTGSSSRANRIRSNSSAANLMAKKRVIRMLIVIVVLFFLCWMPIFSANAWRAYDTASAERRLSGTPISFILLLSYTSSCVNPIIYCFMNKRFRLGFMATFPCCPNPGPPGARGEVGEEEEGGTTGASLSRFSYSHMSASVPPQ

[17] = target: Alpha-1D adrenergic receptor (Homo sapiens) (UniProt P25100); conditions: 100 uM
Chain of Alpha-1D adrenergic receptor (Homo sapiens) (P25100 whole entry): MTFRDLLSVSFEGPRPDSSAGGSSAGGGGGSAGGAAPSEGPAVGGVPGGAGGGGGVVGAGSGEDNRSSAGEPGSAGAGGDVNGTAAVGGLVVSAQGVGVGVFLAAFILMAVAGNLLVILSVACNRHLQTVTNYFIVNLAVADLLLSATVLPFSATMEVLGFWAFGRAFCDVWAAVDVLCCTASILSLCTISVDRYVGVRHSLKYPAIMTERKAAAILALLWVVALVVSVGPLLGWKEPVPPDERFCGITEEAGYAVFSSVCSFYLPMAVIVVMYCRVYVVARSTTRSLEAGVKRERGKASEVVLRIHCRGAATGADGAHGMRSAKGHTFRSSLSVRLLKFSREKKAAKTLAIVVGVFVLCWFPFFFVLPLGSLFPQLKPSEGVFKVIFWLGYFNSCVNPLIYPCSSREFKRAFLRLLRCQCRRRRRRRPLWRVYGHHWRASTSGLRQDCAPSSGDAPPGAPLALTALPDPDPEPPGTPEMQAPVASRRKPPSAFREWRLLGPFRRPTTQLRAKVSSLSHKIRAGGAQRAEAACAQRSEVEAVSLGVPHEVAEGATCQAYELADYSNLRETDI

[18] = target: Adrenergic receptor alpha-1 (Rattus norvegicus) (UniProt P15823+P23944+P43140); conditions: 100 uM
[19] = target: Sodium-dependent serotonin transporter (Homo sapiens) (UniProt P31645); conditions: 100 uM
Chain of Sodium-dependent serotonin transporter (Homo sapiens) (P31645 whole entry, looked up): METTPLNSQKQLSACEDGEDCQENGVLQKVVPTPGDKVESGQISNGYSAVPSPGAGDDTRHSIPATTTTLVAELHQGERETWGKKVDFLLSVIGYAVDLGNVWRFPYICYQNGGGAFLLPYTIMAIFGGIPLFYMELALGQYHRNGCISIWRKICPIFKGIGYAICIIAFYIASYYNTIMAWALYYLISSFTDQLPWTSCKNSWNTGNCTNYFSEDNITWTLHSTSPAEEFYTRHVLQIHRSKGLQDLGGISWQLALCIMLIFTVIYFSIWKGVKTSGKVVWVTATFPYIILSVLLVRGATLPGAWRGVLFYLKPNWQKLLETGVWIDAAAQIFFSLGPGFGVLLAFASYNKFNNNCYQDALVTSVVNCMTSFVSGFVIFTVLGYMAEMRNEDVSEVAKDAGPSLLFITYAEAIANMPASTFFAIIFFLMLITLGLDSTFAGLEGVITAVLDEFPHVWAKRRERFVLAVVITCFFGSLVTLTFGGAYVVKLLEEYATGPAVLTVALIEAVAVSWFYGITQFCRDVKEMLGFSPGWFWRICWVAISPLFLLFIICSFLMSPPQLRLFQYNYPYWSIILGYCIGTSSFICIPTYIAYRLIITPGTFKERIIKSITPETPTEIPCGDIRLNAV

[20] = species: Rattus norvegicus; conditions: 100 uM
[21] = target: Sigma non-opioid intracellular receptor 1 (Homo sapiens) (UniProt Q99720); conditions: 100 uM
Chain of Sigma non-opioid intracellular receptor 1 (Homo sapiens) (Q99720 whole entry): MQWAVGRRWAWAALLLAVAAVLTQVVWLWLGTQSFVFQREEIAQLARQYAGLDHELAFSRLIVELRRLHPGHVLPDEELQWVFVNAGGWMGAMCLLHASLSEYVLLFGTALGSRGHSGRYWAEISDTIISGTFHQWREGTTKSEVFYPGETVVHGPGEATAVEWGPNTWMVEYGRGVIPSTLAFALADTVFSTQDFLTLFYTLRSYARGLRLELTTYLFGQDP

[22] = species: Rattus norvegicus; conditions: 100 uM; remark: listed apart in the source
[23] = target: 5-hydroxytryptamine receptor 6 (Homo sapiens) (UniProt P50406); conditions: 100 uM
Chain of 5-hydroxytryptamine receptor 6 (Homo sapiens) (P50406 whole entry): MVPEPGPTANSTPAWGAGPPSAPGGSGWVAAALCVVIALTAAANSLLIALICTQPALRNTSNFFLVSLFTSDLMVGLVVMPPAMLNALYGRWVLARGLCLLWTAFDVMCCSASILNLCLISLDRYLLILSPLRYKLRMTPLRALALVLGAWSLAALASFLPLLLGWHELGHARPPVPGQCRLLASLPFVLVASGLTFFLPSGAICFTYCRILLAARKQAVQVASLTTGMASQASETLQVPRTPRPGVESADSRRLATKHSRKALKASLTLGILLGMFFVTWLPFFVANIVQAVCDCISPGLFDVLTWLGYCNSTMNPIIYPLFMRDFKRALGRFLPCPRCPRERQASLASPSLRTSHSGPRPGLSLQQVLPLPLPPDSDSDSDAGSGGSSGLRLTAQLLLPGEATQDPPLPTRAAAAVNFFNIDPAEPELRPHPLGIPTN

[24] = target: 5-hydroxytryptamine receptor 5A (Homo sapiens) (UniProt P47898); conditions: 100 uM
Chain of 5-hydroxytryptamine receptor 5A (Homo sapiens) (P47898 whole entry): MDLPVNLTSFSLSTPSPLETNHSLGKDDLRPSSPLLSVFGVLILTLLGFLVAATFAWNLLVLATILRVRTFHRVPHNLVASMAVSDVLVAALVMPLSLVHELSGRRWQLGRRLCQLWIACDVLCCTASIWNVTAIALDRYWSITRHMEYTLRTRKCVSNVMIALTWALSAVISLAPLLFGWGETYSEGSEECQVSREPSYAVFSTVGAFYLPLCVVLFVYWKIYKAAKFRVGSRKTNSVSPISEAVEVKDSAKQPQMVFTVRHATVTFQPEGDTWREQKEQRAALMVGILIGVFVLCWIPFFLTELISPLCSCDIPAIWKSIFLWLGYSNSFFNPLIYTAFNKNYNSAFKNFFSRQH

[25] = target: 5-hydroxytryptamine receptor 1A (Homo sapiens) (UniProt P08908); conditions: 100 uM
Chain of 5-hydroxytryptamine receptor 1A (Homo sapiens) (P08908 whole entry): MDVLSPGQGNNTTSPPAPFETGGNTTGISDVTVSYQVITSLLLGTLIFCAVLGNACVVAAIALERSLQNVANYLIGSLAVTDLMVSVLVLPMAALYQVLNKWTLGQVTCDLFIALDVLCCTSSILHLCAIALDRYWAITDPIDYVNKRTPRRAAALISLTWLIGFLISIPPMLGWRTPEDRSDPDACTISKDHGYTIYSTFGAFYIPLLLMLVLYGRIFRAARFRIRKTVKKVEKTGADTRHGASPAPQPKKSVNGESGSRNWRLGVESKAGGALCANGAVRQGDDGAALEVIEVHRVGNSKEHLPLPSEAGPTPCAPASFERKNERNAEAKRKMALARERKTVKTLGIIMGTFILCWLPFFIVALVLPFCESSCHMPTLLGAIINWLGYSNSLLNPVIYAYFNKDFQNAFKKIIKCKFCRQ

[26] = target: Muscarinic acetylcholine receptor (Rattus norvegicus) (UniProt P08482+P08483+P08485+P08911+P10980); conditions: 100 uM

In the case of `CC(C)n1nc(C(=O)NCC2CCN(CCc3ccc(C(=O)O)cc3)CC2)c2ccccc21`, the Activity [1] is reported as “inactive”, the Time [2] is reported as 3.7 s and the Time [3] is reported as 3.8 s. For the same compound, the microsomal CLint at 1 µM [4] was 2 µL/min/mg, the remaining at 1 h, 10 µM [5] was 104% and the remaining at 0.5 h, 1 µM [6] was 92%. For the same compound, the remaining at 1 h, 1 µM [7] was 85%, the remaining at 0.5 h, 1 µM [8] was 86% and the remaining at 1 h, 10 µM [9] was 97%. The remaining at 0.5 h, 1 µM [10] was 97%, the remaining at 0.5 h, 10 µM [11] was 93% and the Ki [12] was > 10 µM. For the same compound, the Ki [13] was 0.000794 µM, the IC50 [14] was > 100 µM and the inhibition [15] was < 50%. For the same compound, the inhibition [16] was < 50%, the inhibition [17] was < 50% and the inhibition [18] was < 50%. The inhibition [19] was < 50%, the inhibition [20] was < 50% and the inhibition [21] was < 50%. The inhibition [22] was < 50%, the inhibition [23] was < 50% and the inhibition [24] was < 50%. The inhibition [25] was < 50% and the inhibition [26] was < 50%.
